Reference: ChEMBL document CHEMBL2069246, “Oxadiazoles in medicinal chemistry” (J Med Chem, 2012)
In brackets after ≈: the same amount, converted by molar mass.

Columns and labels:
[1] = target: Voltage-gated inwardly rectifying potassium channel KCNH2 (Homo sapiens, UniProt Q12809); assay: Inhibition of human ERG channel expressed in CHO cells by patch clamp assay
[2] = Dissociation constant, pKa of the compound; type: physicochemical
[3] = Lipophilicity, log D of the compound at pH 7.4; type: physicochemical; conditions: buffer
[4] = Aqueous solubility of the compound in HBSS buffer at pH 7.4; type: physicochemical
[5] = target: T1, Cytochrome P450 2C19 (Homo sapiens, UniProt P33261); assay: Inhibition of human recombinant CYP2C19 coexpressed in Escherichia coli; type: ADME
Procedure, shortened: (§1)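 Human recombinant cytochrome P450s at 37 °C. Read-out is inhibition of metabolic degradation of each isoform's substrate. Percent inhibition is measured at five test concentrations and converted to IC50.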

[6] = target: T2, Cytochrome P450 2C8 (Homo sapiens, UniProt P10632); assay: Inhibition of human recombinant CYP2C8 coexpressed in Escherichia coli; type: ADME; procedure, shortened: as §1
T2 sequence (P10632 whole entry): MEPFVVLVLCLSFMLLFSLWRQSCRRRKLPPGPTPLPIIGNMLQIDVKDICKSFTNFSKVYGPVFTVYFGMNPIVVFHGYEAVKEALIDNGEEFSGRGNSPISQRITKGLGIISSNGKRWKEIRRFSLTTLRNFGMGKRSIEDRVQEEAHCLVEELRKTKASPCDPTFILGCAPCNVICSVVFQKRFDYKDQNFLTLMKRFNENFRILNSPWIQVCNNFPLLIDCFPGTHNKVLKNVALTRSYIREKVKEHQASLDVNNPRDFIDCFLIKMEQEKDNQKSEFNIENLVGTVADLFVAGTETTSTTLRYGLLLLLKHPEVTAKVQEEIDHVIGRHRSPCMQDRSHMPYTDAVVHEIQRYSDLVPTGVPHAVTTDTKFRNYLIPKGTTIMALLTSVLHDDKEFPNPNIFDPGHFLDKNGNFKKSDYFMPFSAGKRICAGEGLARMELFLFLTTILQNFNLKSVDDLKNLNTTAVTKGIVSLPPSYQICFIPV

[7] = target: T3, Cytochrome P450 2D6 (Homo sapiens, UniProt P10635); assay: Inhibition of human recombinant CYP2D6 coexpressed in Escherichia coli; type: ADME; procedure, shortened: as §1
[8] = target: T4, Cytochrome P450 1A2 (Homo sapiens, UniProt P05177); assay: Activity of human recombinant CYP1A2 assessed as enzyme contribution towards compound metabolism at 37 degC; type: ADME
T4 sequence (P05177 whole entry): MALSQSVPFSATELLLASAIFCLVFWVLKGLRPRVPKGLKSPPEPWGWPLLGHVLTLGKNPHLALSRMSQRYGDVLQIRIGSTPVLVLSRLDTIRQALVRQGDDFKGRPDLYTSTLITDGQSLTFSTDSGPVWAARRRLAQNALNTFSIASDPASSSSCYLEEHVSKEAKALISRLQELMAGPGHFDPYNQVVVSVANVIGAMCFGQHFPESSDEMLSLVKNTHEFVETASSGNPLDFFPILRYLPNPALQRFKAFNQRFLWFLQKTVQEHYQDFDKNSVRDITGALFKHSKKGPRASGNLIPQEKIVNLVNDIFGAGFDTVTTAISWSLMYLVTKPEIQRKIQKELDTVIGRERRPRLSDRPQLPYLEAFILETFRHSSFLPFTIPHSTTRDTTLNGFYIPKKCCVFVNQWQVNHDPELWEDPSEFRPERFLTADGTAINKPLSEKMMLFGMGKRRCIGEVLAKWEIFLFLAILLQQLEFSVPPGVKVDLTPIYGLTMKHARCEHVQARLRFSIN
Procedure, shortened: (§2)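 CYP reaction phenotyping with human recombinant P450 isoforms at 37 °C. Each isoform's share of compound metabolism is given as percent contribution relative to the other isoforms in the test.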

[9] = target: T1, Cytochrome P450 2C19; assay: Activity of human recombinant CYP2C19 assessed as enzyme contribution towards compound metabolism at 37 degC; type: ADME; procedure, shortened: as §2
[10] = target: T4, Cytochrome P450 1A2; assay: Inhibition of human recombinant CYP1A2 coexpressed in Escherichia coli using phenacetin as probe; type: ADME; procedure, shortened: as §1
[11] = target: T5, Cytochrome P450 2C9 (Homo sapiens, UniProt P11712); assay: Inhibition of human recombinant CYP2C9 coexpressed in Escherichia coli; type: ADME; procedure, shortened: as §1
[12] = target: T2, Cytochrome P450 2C8; assay: Activity of human recombinant CYP2C8 assessed as enzyme contribution towards compound metabolism at 37 degC; type: ADME; procedure, shortened: as §2
[13] = target: T5, Cytochrome P450 2C9; assay: Activity of human recombinant CYP2C9 assessed as enzyme contribution towards compound metabolism at 37 degC; type: ADME; procedure, shortened: as §2
[14] = Intrinsic clearance in human liver microsomes at 1 mg/ml; type: ADME, Microsome; conditions: read-out: CLH
Procedure, shortened: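 Compound incubated 45 min at 37 °C with human liver microsomes at 1 mg/mL. CLint is taken from the rate of parent disappearance.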

[15] = target: T3, Cytochrome P450 2D6; assay: Activity of human recombinant CYP2D6 assessed as enzyme contribution towards compound metabolism at 37 degC; type: ADME; procedure, shortened: as §2
[16] = target: T6, Cytochrome P450 3A4 (Homo sapiens, UniProt P08684); assay: Activity of human recombinant CYP3A4 assessed as enzyme contribution towards compound metabolism at 37 degC; type: ADME; design: concentration or dose not given beside the values; procedure, shortened: as §2
[17] = target: T6, Cytochrome P450 3A4; assay: Inhibition of human recombinant CYP3A4 coexpressed in Escherichia coli; type: ADME; procedure, shortened: as §1
[18] = target: CYP2C9 (Homo sapiens, UniProt P11712); assay: Time dependent inhibition of human recombinant CYP2C9 coexpressed in Escherichia coli at 50 uM using diclofenac as probe; type: ADME
Procedure, shortened: (§3)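 Time-dependent inhibition of human recombinant P450s. Compound is preincubated 30 min at 37 °C with and without NADPH, then percent inhibition is read. Run at 10 and 50 μM, with the 50 μM value reported.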

[19] = target: T7, CYP2C8 (Homo sapiens, UniProt P10632); assay: Time dependent inhibition of human recombinant CYP2C8 coexpressed in Escherichia coli at 50 uM using amodiaquine as probe; type: ADME; procedure, shortened: as §3
T7 sequence (P10632 whole entry): T2 sequence (P10632 whole entry)

[20] = target: CYP2D6 (Homo sapiens, UniProt P10635); assay: Time dependent inhibition of human recombinant CYP2D6 coexpressed in Escherichia coli at 50 uM using bufuralol as probe; type: ADME; procedure, shortened: as §3
[21] = target: CYP2C19 (Homo sapiens, UniProt P33261); assay: Time dependent inhibition of human recombinant CYP2C19 coexpressed in Escherichia coli at 50 uM using mephenytoin as probe; type: ADME; procedure, shortened: as §3
[22] = target: T8, CYP1A2 (Homo sapiens, UniProt P05177); assay: Time dependent inhibition of human recombinant CYP1A2 coexpressed in Escherichia coli at 50 uM using phenacetin as probe; type: ADME; procedure, shortened: as §3
T8 sequence (P05177 whole entry): T4 sequence (P05177 whole entry)

[23] = target: CYP3A4 (Homo sapiens, UniProt P08684); assay: Time dependent inhibition of human recombinant CYP3A4 coexpressed in Escherichia coli at 50 uM using midazolam as probe; type: ADME; procedure, shortened: as §3
CYP3A4, sequence (P08684 whole entry): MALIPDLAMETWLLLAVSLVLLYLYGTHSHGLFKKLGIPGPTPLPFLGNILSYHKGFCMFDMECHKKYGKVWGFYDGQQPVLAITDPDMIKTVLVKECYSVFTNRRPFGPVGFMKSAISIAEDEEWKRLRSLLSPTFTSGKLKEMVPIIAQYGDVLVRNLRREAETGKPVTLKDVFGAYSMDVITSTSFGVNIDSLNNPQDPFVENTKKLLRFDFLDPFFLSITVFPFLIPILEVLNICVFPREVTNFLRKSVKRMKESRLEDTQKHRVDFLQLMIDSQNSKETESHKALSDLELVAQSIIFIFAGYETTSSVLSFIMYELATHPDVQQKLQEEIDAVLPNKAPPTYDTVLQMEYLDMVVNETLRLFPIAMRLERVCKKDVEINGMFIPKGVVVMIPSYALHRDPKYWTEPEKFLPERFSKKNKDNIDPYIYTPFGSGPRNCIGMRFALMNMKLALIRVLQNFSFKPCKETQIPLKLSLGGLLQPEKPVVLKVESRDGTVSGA

T6 sequence (P08684 whole entry): as above
T5 sequence (P11712 whole entry): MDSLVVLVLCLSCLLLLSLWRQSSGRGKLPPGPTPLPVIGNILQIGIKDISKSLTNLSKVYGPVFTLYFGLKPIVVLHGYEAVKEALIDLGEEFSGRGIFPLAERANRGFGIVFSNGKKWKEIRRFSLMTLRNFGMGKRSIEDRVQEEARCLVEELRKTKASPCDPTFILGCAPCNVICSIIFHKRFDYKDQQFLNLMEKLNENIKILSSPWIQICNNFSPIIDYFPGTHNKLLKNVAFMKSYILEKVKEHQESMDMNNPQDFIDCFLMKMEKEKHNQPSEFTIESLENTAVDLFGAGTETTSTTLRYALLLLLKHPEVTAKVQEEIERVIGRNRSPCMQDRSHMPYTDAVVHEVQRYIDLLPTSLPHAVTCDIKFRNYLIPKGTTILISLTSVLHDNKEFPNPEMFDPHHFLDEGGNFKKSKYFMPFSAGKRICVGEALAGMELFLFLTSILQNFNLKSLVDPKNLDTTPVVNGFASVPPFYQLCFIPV
T1 sequence (P33261 whole entry, canonical isoform): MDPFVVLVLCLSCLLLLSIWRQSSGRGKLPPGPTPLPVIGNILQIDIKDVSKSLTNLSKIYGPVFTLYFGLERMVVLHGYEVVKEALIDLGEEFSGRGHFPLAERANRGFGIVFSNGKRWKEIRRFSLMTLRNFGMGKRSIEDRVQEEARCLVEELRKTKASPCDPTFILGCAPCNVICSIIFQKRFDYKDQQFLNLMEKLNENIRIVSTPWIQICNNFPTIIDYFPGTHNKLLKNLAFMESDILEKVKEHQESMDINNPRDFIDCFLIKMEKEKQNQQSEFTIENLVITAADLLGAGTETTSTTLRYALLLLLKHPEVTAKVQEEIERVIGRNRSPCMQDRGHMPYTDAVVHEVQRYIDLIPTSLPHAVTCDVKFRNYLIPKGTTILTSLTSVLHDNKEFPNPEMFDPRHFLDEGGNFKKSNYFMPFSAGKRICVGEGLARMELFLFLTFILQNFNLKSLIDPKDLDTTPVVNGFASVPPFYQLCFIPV
Voltage-gated inwardly rectifying potassium channel KCNH2, sequence (Q12809 whole entry): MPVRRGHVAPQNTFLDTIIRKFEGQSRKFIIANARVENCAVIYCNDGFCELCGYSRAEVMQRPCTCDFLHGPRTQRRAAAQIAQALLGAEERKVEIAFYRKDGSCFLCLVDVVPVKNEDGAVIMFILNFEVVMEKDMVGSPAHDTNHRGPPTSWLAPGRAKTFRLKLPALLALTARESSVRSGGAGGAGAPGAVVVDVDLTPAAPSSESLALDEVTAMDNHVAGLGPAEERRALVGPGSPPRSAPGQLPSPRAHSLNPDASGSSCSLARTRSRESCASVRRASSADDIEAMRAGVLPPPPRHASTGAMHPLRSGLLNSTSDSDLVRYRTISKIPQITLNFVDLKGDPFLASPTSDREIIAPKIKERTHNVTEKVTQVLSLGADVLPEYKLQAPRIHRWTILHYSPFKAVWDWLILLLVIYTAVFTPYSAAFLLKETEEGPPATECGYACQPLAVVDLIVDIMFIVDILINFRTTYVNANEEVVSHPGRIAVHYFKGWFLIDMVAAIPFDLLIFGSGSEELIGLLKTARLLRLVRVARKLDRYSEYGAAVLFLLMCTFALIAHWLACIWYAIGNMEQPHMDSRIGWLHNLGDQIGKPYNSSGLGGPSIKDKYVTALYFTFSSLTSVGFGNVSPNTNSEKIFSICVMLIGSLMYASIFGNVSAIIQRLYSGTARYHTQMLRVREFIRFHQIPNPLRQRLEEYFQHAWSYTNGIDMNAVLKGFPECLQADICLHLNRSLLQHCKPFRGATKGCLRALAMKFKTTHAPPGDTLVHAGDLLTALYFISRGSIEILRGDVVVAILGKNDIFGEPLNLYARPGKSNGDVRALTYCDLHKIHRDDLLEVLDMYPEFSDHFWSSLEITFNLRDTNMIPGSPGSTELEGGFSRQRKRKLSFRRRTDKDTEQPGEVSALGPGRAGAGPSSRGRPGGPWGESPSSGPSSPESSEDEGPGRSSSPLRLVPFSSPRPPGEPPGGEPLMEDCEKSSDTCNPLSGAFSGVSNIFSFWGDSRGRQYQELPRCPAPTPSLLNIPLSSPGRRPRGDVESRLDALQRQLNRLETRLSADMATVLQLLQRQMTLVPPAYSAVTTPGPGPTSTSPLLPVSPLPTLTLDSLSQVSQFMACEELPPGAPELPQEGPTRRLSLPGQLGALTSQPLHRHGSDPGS
T3 sequence (P10635 whole entry): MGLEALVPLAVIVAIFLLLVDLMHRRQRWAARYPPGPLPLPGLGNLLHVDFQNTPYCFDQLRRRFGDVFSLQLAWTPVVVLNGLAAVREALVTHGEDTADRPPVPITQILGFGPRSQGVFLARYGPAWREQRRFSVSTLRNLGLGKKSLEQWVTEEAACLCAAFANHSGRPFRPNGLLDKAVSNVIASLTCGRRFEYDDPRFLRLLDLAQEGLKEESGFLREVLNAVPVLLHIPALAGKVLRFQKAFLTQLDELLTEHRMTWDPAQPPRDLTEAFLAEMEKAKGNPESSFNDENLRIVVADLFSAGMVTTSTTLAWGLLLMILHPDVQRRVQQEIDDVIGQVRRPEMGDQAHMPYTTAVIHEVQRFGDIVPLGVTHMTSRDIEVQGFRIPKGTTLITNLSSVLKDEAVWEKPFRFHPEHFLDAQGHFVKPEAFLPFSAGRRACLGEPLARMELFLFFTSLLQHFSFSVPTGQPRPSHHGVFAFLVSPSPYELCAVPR
CYP2C9, sequence (P11712 whole entry): as the sequence (P11712 whole entry) above
CYP2C19, sequence (P33261 whole entry): as the sequence (P33261 whole entry, canonical isoform) above
CYP2D6, sequence (P10635 whole entry): as the sequence (P10635 whole entry) above

C[C@@H](Oc1nnc(-c2ccncc2)n1C)c1nnc(-c2cccc(Cl)c2)o1
IC50 [1]: 21.5 µM
pKa [2]: 3.7
logD [3]: 2.3

CCCc1cc(O)nc(SCc2nc(-c3ccccc3)no2)n1
solubility [4]: 5 µM (≈ 1.64 µg/mL)
logD [3]: 3.1

c1cncc(-c2ccc(-c3noc(C4CN5CCC4CC5)n3)o2)c1 (stereo unspecified)
IC50 [1]: 6.4 µM
pKa [2]: 8.8
logD [3]: 0.7

c1ccc(-c2nnc(-c3ccccc3)o2)cc1
solubility [4]: 26 µM (≈ 5.78 µg/mL)
logD [3]: 4

c1ccc(CN2CCN(Cc3nnc(-c4ccccc4)o3)CC2)cc1
IC50 [5]: > 20 µM
IC50 [6]: > 20 µM
IC50 [7]: > 20 µM
Activity [8]: 0%
Activity [9]: 3.2%
IC50 [10]: > 20 µM
IC50 [11]: > 20 µM
IC50 [1]: 27.3 µM
pKa [2]: 6.7
Activity [12]: 1.5%
logD [3]: 3.6
CYP isoform contribution to compound metabolism [13]: 1.2%
microsomal CLint [14]: 4 µL/min/mg
Activity [15]: 1.7%
Activity [16]: 92%
IC50 [17]: > 20 µM

c1ccc(-c2noc(CN3CCN(Cc4nc5ccccc5s4)CC3)n2)cc1
IC50 [1]: 13 µM
pKa [2]: 4.4
logD [3]: 5.3

C[C@@H](Oc1nnc(-c2ccncc2)n1C)c1noc(-c2cccc(Cl)c2)n1
IC50 [1]: 11.6 µM
pKa [2]: 3.4
logD [3]: 3

CN(Cc1nc2ccccc2c(=O)[nH]1)Cc1nnc(-c2ccccc2)o1
IC50 [1]: > 33 µM
pKa [2]: 2.3
logD [3]: 2

c1ccc(-c2noc(-c3ccccc3)n2)cc1
solubility [4]: 7 µM (≈ 1.56 µg/mL)
logD [3]: 5.9

CCCc1cc(=O)[nH]c(SCc2nnc(-c3ccccc3)o2)n1
solubility [4]: 81 µM (≈ 26.6 µg/mL)
logD [3]: 2.2

c1cncc(-c2ccc(-c3nnc(C4CN5CCC4CC5)o3)o2)c1 (stereo unspecified)
IC50 [1]: 20.2 µM
pKa [2]: 9.1
logD [3]: < 0

O=C(NCc1ccncc1)c1nc(CS(=O)(=O)c2ccccc2)no1
inhibition at 50 µM [18]: < 19%
IC50 [5]: 1.3 µM
IC50 [6]: > 20 µM
IC50 [7]: 9.4 µM
inhibition at 50 µM [19]: < 14%
inhibition at 50 µM [20]: < 11%
Activity [8]: 0%
Activity [9]: 0.1%
inhibition at 50 µM [21]: < 12%
IC50 [10]: > 20 µM
IC50 [11]: 2.2 µM
inhibition at 50 µM [22]: < 10%
Activity [12]: 0%
CYP isoform contribution to compound metabolism [13]: 0.1%
microsomal CLint [14]: 93 µL/min/mg
Activity [15]: 0.1%
inhibition at 50 µM [23]: 42%
Activity [16]: 99.8%
IC50 [17]: 14.6 µM

c1ccc(-c2nnc(CN3CCN(Cc4nc5ccccc5s4)CC3)o2)cc1
IC50 [1]: 30 µM
pKa [2]: 4.4
logD [3]: 3.9

c1cc(-c2nnc(C3CCCCC3)o2)ccn1
inhibition at 50 µM [18]: < 19%
IC50 [5]: 1.3 µM
IC50 [6]: > 20 µM
IC50 [7]: > 20 µM
inhibition at 50 µM [19]: < 14%
inhibition at 50 µM [20]: < 11%
Activity [8]: 68.5%
Activity [9]: 14.8%
inhibition at 50 µM [21]: 13%
IC50 [10]: > 20 µM
IC50 [11]: > 20 µM
inhibition at 50 µM [22]: < 10%
Activity [12]: 1.5%
CYP isoform contribution to compound metabolism [13]: 2.4%
microsomal CLint [14]: 17 µL/min/mg
Activity [15]: 1.1%
inhibition at 50 µM [23]: < 7%
Activity [16]: 11.7%
IC50 [17]: > 20 µM

CCOC(=O)N1CCN(Cc2noc(-c3cc(Cl)ccc3F)n2)CC1
IC50 [1]: 31 µM
pKa [2]: 4
logD [3]: 4.3
